Measurements published in ChEMBL document CHEMBL3526048, “In vitro metabolism of rivoglitazone, a novel peroxisome proliferator-activated receptor γ agonist, in rat, monkey, and human liver microsomes and freshly isolated hepatocytes” (Drug Metab Dispos, 2011).

Target: Cytochrome P450 3A5 (Homo sapiens, UniProt P20815)
Experiment: Activity of human CYP3A5 expressed in microsomes isolated from baculovirus infected insect cell assessed as enzyme-mediated compound formation treated with [14C]-rivoglitazone at 20 uM after 2 hrs by radio-HPLC/LC-MS/MS analysis in presence of NADPH-generating system and NADPH-generating system/SAM
Assay type: ADME
Conditions: not given
Summary of the method: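 cDNA-expressed human CYP3A5 in baculovirus-insect-cell microsomes (1 mg/ml protein) was incubated with [¹⁴C]rivoglitazone (20 μM) in 50 mM potassium phosphate (pH 7.4) or 100 mM Tris-HCl (pH 7.5). NADPH-generating system: 2 mM NADP⁺, 20 mM glucose 6-phosphate, 2 units/ml G6PDH, 10 mM MgCl₂. Incubation ran 2 h at 37°C with shaking; insect-cell control supersomes served as control. Acetonitrile stop, supernatant concentrated, then radio-HPLC, LC-MS and LC-MS/MS.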

Cytochrome P450 3A5, sequence (P20815 whole entry): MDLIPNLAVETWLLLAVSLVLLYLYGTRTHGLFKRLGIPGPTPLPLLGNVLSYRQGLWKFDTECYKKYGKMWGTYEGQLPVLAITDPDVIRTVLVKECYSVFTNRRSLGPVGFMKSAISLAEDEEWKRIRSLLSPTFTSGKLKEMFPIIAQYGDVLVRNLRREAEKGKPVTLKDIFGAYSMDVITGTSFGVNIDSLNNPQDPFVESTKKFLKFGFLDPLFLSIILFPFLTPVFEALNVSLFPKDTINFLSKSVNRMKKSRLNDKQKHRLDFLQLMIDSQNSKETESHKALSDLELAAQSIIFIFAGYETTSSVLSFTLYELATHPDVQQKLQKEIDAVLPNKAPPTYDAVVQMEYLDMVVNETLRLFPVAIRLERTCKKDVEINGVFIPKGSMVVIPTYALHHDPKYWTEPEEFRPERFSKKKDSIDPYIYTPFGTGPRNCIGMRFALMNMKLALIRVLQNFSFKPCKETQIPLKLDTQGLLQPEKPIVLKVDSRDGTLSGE

Drug metabolism	SMILES
metabolite_detected	COc1ccc2nc(COc3ccc(CC(O)C(N)=O)cc3)n(C)c2c1 (stereo not drawn)
metabolite_detected	COc1ccc2nc(COc3ccc(CC(S)C(N)=O)cc3)n(C)c2c1 (stereo not drawn)
metabolite_detected	COc1ccc2nc(COc3ccc(CC4(O)SC(=O)NC4=O)cc3)n(C)c2c1 (stereo not drawn)

Test system: Hepatocyte
Experiment: Drug level in human hepatocytes treated with [14C]-rivoglitazone at 30 uM after 3 hrs by radio-HPLC/LC-MS/MS analysis
Assay type: ADME, cell-based
Conditions: not given
Summary of the method: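 Freshly isolated hepatocytes were suspended in HBSS at 2×10^6 viable cells/ml; trypan-blue viability was rat 88%, monkey 91 and 94%, human 66, 73 and 81%. Donors were rat (7 weeks, 170 g) and two male cynomolgus monkeys. Cells were incubated with [¹⁴C]rivoglitazone (30 μM) for 3 h at 37°C under 95% O₂/5% CO₂. Acetonitrile stop, sonication, samples pooled per species, supernatant analysed by radio-HPLC and LC-MS.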

Drug metabolism	SMILES
metabolite_detected	COc1ccc2nc(COc3ccc(CC(SSCC(N)C(=O)O)C(=O)O)cc3)n(C)c2c1 (stereo not drawn)

Test system: Hepatocyte (Macaca fascicularis)
Experiment: Drug level in monkey hepatocytes treated with [14C]-rivoglitazone at 30 uM after 3 hrs by radio-HPLC/LC-MS/MS analysis in presence of NADPH-generating system and NADPH-generating system/SAM
Conditions: cynomolgus monkey

Drug metabolism	SMILES
metabolite_detected	COc1ccc2nc(COc3ccc(CC4(O)SC(=O)NC4=O)cc3)n(C)c2c1 (stereo not drawn)

Test system: Hepatocyte
Experiment: Drug level in human hepatocytes treated with [14C]-rivoglitazone at 30 uM after 3 hrs by radio-HPLC/LC-MS/MS analysis in presence of NADPH-generating system and NADPH-generating system/SAM
Assay type: ADME, cell-based
Conditions: not given

Drug metabolism	SMILES
metabolite_detected	COc1ccc2nc(COc3ccc(CC4(O)SC(=O)NC4=O)cc3)n(C)c2c1 (stereo not drawn)

Test system: Hepatocyte
Experiment: Drug level in rat hepatocytes treated with [14C]-rivoglitazone at 30 uM after 3 hrs by radio-HPLC/LC-MS/MS analysis in presence of NADPH-generating system and NADPH-generating system/SAM
Assay type: ADME, cell-based
Conditions: not given

Drug metabolism	SMILES
metabolite_detected	COc1ccc2nc(COc3ccc(CC4(O)SC(=O)NC4=O)cc3)n(C)c2c1 (stereo not drawn)

Target: Cytochrome P450 2D6 (Homo sapiens, UniProt P10635)
Sequence (P10635 whole entry): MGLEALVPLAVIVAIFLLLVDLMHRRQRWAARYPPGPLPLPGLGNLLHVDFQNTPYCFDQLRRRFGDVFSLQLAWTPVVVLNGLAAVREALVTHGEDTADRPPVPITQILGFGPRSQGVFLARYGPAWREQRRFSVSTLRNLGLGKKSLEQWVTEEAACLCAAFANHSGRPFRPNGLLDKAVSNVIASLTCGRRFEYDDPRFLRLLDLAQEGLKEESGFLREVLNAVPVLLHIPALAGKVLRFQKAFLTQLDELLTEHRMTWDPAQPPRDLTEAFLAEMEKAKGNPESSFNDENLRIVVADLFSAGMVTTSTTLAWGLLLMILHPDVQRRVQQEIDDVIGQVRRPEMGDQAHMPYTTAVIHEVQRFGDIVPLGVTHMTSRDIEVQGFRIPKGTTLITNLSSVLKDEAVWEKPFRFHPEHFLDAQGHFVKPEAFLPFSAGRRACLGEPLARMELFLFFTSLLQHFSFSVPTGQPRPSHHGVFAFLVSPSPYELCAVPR
Experiment: Activity of human CYP2D6 expressed in microsomes isolated from baculovirus infected insect cell assessed as enzyme-mediated compound formation treated with [14C]-rivoglitazone at 20 uM after 2 hrs by radio-HPLC/LC-MS/MS analysis in presence of NADPH-generating system and NADPH-generating system/SAM
Assay type: ADME
Conditions: not given

Drug metabolism	SMILES
metabolite_detected	COc1ccc2nc(COc3ccc(CC(O)C(N)=O)cc3)n(C)c2c1 (stereo not drawn)
metabolite_detected	COc1ccc2nc(COc3ccc(CC(S)C(N)=O)cc3)n(C)c2c1 (stereo not drawn)
metabolite_detected	COc1ccc2nc(COc3ccc(CC4(O)SC(=O)NC4=O)cc3)n(C)c2c1 (stereo not drawn)

Test system: not listed separately
Experiment: Retention time of the compound by LC-MS/MS analysis
Assay type: physicochemical
Conditions: not given
Summary of the method: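 LC-MS/MS used a YMC-Pack ODS-A column (1.5 × 150 mm, 5 μm) at 30°C, 0.1 ml/min. Mobile phase was water and acetonitrile, each with 0.01% TFA. Gradient: 12→60% B over 30 min, →90% B over 5 min, hold 5 min. Detection was UV 220 nm with positive ESI Q-TOF (capillary 3300 V, cone 45 V), collision energy 20 eV and xenon as collision gas.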

Retention_time [min]	SMILES
16.3	COc1ccc2nc(COc3ccc(CC(O)C(N)=O)cc3)n(C)c2c1 (stereo not drawn)
20.2	COc1ccc2nc(COc3ccc(CC(S)C(N)=O)cc3)n(C)c2c1 (stereo not drawn)
21.5	COc1ccc2nc(COc3ccc(CC4(O)SC(=O)NC4=O)cc3)n(C)c2c1 (stereo not drawn)
17.1	COc1ccc2nc(COc3ccc(CC(SSCC(N)C(=O)O)C(=O)O)cc3)n(C)c2c1 (stereo not drawn)

Test system: Liver microsome
Experiment: Drug level in Sprague-Dawley rat liver microsomes treated with [14C]-rivoglitazone at 20 uM after 2 hrs by radio-HPLC/LC-MS/MS analysis in presence of NADPH-generating system and NADPH-generating system/SAM
Assay type: ADME
Conditions: not given
Summary of the method: (§1)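 Pooled male liver microsomes (1 mg/ml protein; rat from 94 Sprague-Dawley, monkey from 8 cynomolgus, human from 23 donors) were incubated with [¹⁴C]rivoglitazone (20 μM). Buffer: 10 mM potassium phosphate (pH 7.4). Cofactors: NADPH-generating system (2 mM NADP⁺, 20 mM G6P, 2 U/ml G6PDH, 10 mM MgCl₂), with or without 2 mM SAM. Incubation 2 h at 37°C with shaking; controls lacked NADPH system and SAM alone. Acetonitrile stop, radio-HPLC plus LC-MS.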

Drug metabolism	SMILES
metabolite_detected	COc1ccc2nc(COc3ccc(CC(O)C(N)=O)cc3)n(C)c2c1 (stereo not drawn)
metabolite_detected	COc1ccc2nc(COc3ccc(CC(S)C(N)=O)cc3)n(C)c2c1 (stereo not drawn)
metabolite_detected	COc1ccc2nc(COc3ccc(CC4(O)SC(=O)NC4=O)cc3)n(C)c2c1 (stereo not drawn)

Target: Cytochrome P450 3A4 (Homo sapiens, UniProt P08684)
Sequence (P08684 whole entry): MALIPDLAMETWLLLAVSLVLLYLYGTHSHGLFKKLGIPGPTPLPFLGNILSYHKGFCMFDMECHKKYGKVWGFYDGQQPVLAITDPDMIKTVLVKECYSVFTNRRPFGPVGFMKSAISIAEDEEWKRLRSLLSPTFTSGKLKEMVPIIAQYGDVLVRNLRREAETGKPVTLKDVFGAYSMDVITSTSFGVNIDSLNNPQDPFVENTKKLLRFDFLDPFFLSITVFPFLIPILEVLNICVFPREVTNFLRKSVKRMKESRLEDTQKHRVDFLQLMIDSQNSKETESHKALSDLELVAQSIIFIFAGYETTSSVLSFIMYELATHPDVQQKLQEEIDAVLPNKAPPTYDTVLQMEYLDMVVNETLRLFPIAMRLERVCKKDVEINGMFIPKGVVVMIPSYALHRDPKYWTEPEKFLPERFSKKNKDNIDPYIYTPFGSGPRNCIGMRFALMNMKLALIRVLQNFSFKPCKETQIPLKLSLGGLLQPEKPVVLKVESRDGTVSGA
Experiment: Activity of human CYP3A4 expressed in microsomes isolated from baculovirus infected insect cell assessed as enzyme-mediated compound formation treated with [14C]-rivoglitazone at 20 uM after 2 hrs by radio-HPLC/LC-MS/MS analysis in presence of NADPH-generating system and NADPH-generating system/SAM
Assay type: ADME
Conditions: not given

Drug metabolism	SMILES
metabolite_detected	COc1ccc2nc(COc3ccc(CC(O)C(N)=O)cc3)n(C)c2c1 (stereo not drawn)
metabolite_detected	COc1ccc2nc(COc3ccc(CC(S)C(N)=O)cc3)n(C)c2c1 (stereo not drawn)
metabolite_detected	COc1ccc2nc(COc3ccc(CC4(O)SC(=O)NC4=O)cc3)n(C)c2c1 (stereo not drawn)

Target: T1, Cytochrome P450 2C8 (Homo sapiens, UniProt P10632)
T1 sequence (P10632 whole entry): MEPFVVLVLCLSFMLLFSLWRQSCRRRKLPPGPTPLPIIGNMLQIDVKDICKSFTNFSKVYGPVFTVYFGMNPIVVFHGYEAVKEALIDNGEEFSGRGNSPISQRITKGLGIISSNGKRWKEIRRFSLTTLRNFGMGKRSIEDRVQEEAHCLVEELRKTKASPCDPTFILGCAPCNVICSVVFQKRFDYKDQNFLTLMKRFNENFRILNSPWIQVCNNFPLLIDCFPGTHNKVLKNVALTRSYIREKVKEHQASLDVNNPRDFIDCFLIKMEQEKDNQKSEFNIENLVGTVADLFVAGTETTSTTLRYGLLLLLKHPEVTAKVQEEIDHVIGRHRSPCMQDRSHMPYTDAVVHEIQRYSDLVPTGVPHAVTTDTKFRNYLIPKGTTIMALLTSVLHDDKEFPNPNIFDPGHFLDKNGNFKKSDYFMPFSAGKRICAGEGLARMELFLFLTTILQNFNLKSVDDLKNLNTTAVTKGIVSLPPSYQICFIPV
Experiment: Activity of human CYP2C8 expressed in microsomes isolated from baculovirus infected insect cell assessed as enzyme-mediated compound formation treated with [14C]-rivoglitazone at 20 uM after 2 hrs by radio-HPLC/LC-MS/MS analysis in presence of NADPH-generating system and NADPH-generating system/SAM
Assay type: ADME
Conditions: not given
Summary of the method: (§2)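 Baculovirus/insect-cell microsomes expressing single human CYPs, 1 mg/ml protein, with 50 mM potassium phosphate (pH 7.4) or 100 mM Tris-HCl (pH 7.5). NADPH-generating system: 2 mM NADP⁺, 20 mM glucose 6-phosphate, 2 units/ml G6PDH, 10 mM MgCl₂. [¹⁴C]rivoglitazone at 20 μM, 2 h at 37°C with shaking. Control used insect-cell control supersomes. Stopped with acetonitrile; supernatant concentrated under nitrogen; metabolites analysed by radio-HPLC, LC-MS and LC-MS/MS.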

Drug metabolism	SMILES
metabolite_detected	COc1ccc2nc(COc3ccc(CC(O)C(N)=O)cc3)n(C)c2c1 (stereo not drawn)
metabolite_detected	COc1ccc2nc(COc3ccc(CC(S)C(N)=O)cc3)n(C)c2c1 (stereo not drawn)
metabolite_detected	COc1ccc2nc(COc3ccc(CC4(O)SC(=O)NC4=O)cc3)n(C)c2c1 (stereo not drawn)

Target: Cytochrome P450 2C19 (Homo sapiens, UniProt P33261)
Sequence (P33261 whole entry): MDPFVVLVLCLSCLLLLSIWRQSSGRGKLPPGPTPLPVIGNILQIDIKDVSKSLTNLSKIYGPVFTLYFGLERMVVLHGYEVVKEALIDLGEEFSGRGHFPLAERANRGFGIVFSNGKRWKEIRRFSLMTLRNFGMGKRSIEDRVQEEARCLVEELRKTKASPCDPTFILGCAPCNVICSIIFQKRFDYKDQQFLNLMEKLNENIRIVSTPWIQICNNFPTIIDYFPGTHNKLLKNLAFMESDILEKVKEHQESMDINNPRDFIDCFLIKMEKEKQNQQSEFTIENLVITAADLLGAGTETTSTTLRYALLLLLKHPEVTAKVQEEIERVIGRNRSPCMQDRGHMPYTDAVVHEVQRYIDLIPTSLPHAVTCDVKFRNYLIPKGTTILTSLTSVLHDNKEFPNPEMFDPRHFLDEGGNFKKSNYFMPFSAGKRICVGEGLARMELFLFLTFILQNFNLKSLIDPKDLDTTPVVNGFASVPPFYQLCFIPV
Experiment: Activity of human CYP2C19 expressed in microsomes isolated from baculovirus infected insect cell assessed as enzyme-mediated compound formation treated with [14C]-rivoglitazone at 20 uM after 2 hrs by radio-HPLC/LC-MS/MS analysis in presence of NADPH-generating system and NADPH-generating system/SAM
Assay type: ADME
Conditions: not given
Summary of the method: as §2

Drug metabolism	SMILES
metabolite_detected	COc1ccc2nc(COc3ccc(CC(O)C(N)=O)cc3)n(C)c2c1 (stereo not drawn)
metabolite_detected	COc1ccc2nc(COc3ccc(CC(S)C(N)=O)cc3)n(C)c2c1 (stereo not drawn)
metabolite_detected	COc1ccc2nc(COc3ccc(CC4(O)SC(=O)NC4=O)cc3)n(C)c2c1 (stereo not drawn)

Test system: Liver microsome
Experiment: Drug level in human liver microsomes treated with [14C]-rivoglitazone at 20 uM after 2 hrs by radio-HPLC/LC-MS/MS analysis in presence of NADPH-generating system and NADPH-generating system/SAM
Assay type: ADME
Conditions: not given
Summary of the method: as §1

Drug metabolism	SMILES
metabolite_detected	COc1ccc2nc(COc3ccc(CC(O)C(N)=O)cc3)n(C)c2c1 (stereo not drawn)
metabolite_detected	COc1ccc2nc(COc3ccc(CC(S)C(N)=O)cc3)n(C)c2c1 (stereo not drawn)
metabolite_detected	COc1ccc2nc(COc3ccc(CC4(O)SC(=O)NC4=O)cc3)n(C)c2c1 (stereo not drawn)

Target: T2, Cytochrome P450 1A2 (Homo sapiens, UniProt P05177)
T2 sequence (P05177 whole entry): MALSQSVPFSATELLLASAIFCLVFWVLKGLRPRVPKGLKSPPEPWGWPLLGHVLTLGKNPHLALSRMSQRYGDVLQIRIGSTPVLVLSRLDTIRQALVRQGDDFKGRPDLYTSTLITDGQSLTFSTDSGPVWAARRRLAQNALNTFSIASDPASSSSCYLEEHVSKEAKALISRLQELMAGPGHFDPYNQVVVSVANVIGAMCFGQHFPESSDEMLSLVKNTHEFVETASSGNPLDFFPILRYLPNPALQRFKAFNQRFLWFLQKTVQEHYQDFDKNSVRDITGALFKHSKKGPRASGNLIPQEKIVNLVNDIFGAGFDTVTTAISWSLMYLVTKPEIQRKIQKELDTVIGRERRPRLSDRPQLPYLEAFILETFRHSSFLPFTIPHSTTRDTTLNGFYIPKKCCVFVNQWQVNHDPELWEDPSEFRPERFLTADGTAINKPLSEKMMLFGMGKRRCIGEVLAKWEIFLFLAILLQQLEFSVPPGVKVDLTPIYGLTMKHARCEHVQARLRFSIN
Experiment: Activity of human CYP1A2 expressed in microsomes isolated from baculovirus infected insect cell assessed as enzyme-mediated compound formation treated with [14C]-rivoglitazone at 20 uM after 2 hrs by radio-HPLC/LC-MS/MS analysis in presence of NADPH-generating system and NADPH-generating system/SAM
Assay type: ADME
Conditions: not given
Summary of the method: as §2

Drug metabolism	SMILES
metabolite_detected	COc1ccc2nc(COc3ccc(CC(O)C(N)=O)cc3)n(C)c2c1 (stereo not drawn)
metabolite_detected	COc1ccc2nc(COc3ccc(CC(S)C(N)=O)cc3)n(C)c2c1 (stereo not drawn)
metabolite_detected	COc1ccc2nc(COc3ccc(CC4(O)SC(=O)NC4=O)cc3)n(C)c2c1 (stereo not drawn)

Test system: not listed separately
Experiment: Drug level in cynomolgus monkey liver microsomes treated with [14C]-rivoglitazone at 20 uM after 2 hrs by radio-HPLC/LC-MS/MS analysis in presence of NADPH-generating system and NADPH-generating system/SAM
Assay type: ADME, Macaca fascicularis
Conditions: not given
Summary of the method: as §1

Drug metabolism	SMILES
metabolite_detected	COc1ccc2nc(COc3ccc(CC(O)C(N)=O)cc3)n(C)c2c1 (stereo not drawn)
metabolite_detected	COc1ccc2nc(COc3ccc(CC(S)C(N)=O)cc3)n(C)c2c1 (stereo not drawn)
metabolite_detected	COc1ccc2nc(COc3ccc(CC4(O)SC(=O)NC4=O)cc3)n(C)c2c1 (stereo not drawn)

Target: Cytochrome P450 2C9 (Homo sapiens, UniProt P11712)
Sequence (P11712 whole entry): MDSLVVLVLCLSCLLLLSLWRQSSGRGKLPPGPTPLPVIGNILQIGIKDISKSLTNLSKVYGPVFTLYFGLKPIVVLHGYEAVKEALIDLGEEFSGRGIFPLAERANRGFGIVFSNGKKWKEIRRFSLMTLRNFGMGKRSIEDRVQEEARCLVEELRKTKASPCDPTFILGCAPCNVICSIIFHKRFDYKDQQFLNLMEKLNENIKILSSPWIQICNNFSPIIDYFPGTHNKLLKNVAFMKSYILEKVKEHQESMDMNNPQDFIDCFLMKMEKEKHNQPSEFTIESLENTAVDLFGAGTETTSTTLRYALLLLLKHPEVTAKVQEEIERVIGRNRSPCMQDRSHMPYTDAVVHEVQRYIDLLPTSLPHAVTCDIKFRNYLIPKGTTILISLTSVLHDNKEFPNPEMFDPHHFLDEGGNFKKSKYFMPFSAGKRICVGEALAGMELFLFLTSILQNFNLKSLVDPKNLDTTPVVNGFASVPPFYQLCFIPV
Experiment: Activity of human CYP2C9 expressed in microsomes isolated from baculovirus infected insect cell assessed as enzyme-mediated compound formation treated with [14C]-rivoglitazone at 20 uM after 2 hrs by radio-HPLC/LC-MS/MS analysis in presence of NADPH-generating system and NADPH-generating system/SAM
Assay type: ADME
Conditions: not given

Drug metabolism	SMILES
metabolite_detected	COc1ccc2nc(COc3ccc(CC(O)C(N)=O)cc3)n(C)c2c1 (stereo not drawn)
metabolite_detected	COc1ccc2nc(COc3ccc(CC(S)C(N)=O)cc3)n(C)c2c1 (stereo not drawn)
metabolite_detected	COc1ccc2nc(COc3ccc(CC4(O)SC(=O)NC4=O)cc3)n(C)c2c1 (stereo not drawn)
